Experiments:
MCF7 = assay: Antiproliferative activity against human MCF7 cells after 48 hrs; type: functional, cell-based; conditions: MCF7, 48 h
NCI-H226 = assay: Antiproliferative activity against human NCI-H226 cells after 48 hrs; type: functional; conditions: NCI-H226, 48 h
Procedure, shortened: (§1)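 NCI 60-cell screen. Cells were grown in RPMI 1640 with 5% FBS and 2 mM L-glutamine, then plated at 5,000–40,000 cells/well according to doubling time and preincubated for 24 h at 37 °C in 5% CO2. Compounds were dissolved in DMSO at 400× the top final concentration and tested at five 10-fold dilutions from 10−4 to 10−8 M for 48 h. Growth was read spectrophotometrically; GI50 is 50% net protein reduction.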

[1] = Antiproliferative activity against human NCI-ADR-RES cells after 48 hrs; type: functional; procedure, shortened: as §1
RPMI-8226 = assay: Antiproliferative activity against human RPMI8226 cells after 48 hrs; type: functional; conditions: RPMI-8226, 48 h; procedure, shortened: as §1
OVCAR-4 = assay: Antiproliferative activity against human OVCAR4 cells after 48 hrs; type: functional; conditions: OVCAR-4, 48 h; procedure, shortened: as §1
UO-31 = assay: Antiproliferative activity against human UO31 cells after 48 hrs; type: functional; conditions: UO-31, 48 h
Procedure, shortened: (§2)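 NCI 60-cell-line screen. Lines grown in RPMI 1640 with 5% fetal bovine serum and 2 mM L-glutamine, plated at 5,000–40,000 cells/well according to doubling time, left 24 h at 37 °C in 5% CO2. Drug stocks in DMSO at 400-fold the top final concentration. Five 10-fold dilutions, 10−4 to 10−8 M, incubated 48 h. Growth read spectrophotometrically as net protein; GI50 taken as 50% reduction.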

UACC-257 = assay: Antiproliferative activity against human UACC257 cells after 48 hrs; type: functional; conditions: UACC-257, 48 h; procedure, shortened: as §2
T47D = assay: Antiproliferative activity against human T47D cells after 48 hrs; type: functional; procedure, shortened: as §2
SK-MEL-28 = assay: Antiproliferative activity against human SKMEL28 cells after 48 hrs; type: functional; conditions: SK-MEL-28, 48 h; procedure, shortened: as §1
SF-539 = assay: Antiproliferative activity against human SF539 cells after 48 hrs; type: functional; conditions: SF-539, 48 h; procedure, shortened: as §1
PC-3 = assay: Antiproliferative activity against human PC3 cells after 48 hrs; type: functional; conditions: PC-3, 48 h; procedure, shortened: as §1
SF-268 = assay: Antiproliferative activity against human SF268 cells after 48 hrs; type: functional; conditions: SF-268, 48 h; procedure, shortened: as §1
DU-145 = assay: Antiproliferative activity against human DU145 cells after 48 hrs; type: functional; conditions: DU-145, 48 h; procedure, shortened: as §1
CAKI-1 = assay: Antiproliferative activity against human CAKI1 cells after 48 hrs; type: functional; conditions: CAKI-1, 48 h; procedure, shortened: as §1
OVCAR-3 = assay: Antiproliferative activity against human OVCAR-3 cells after 48 hrs; type: functional; conditions: OVCAR-3, 48 h; procedure, shortened: as §1
BT-549 = assay: Antiproliferative activity against human BT549 cells after 48 hrs; type: functional; conditions: BT-549, 48 h; procedure, shortened: as §1
RXF 393 = assay: Antiproliferative activity against human RXF393 cells after 48 hrs; type: functional; conditions: RXF 393, 48 h; procedure, shortened: as §1
NCI-H23 = assay: Antiproliferative activity against human NCI-H23 cells after 48 hrs; type: functional; conditions: NCI-H23, 48 h; procedure, shortened: as §1
Hs-578T = assay: Antiproliferative activity against human HS578T cells after 48 hrs; type: functional; procedure, shortened: as §1
NCI-H322M = assay: Antiproliferative activity against human NCI-H322M cells after 48 hrs; type: functional; procedure, shortened: as §1
OVCAR-5 = assay: Antiproliferative activity against human OVCAR5 cells after 48 hrs; type: functional; conditions: OVCAR-5, 48 h; procedure, shortened: as §1
SNB-19 = assay: Antiproliferative activity against human SNB19 cells after 48 hrs; type: functional; conditions: SNB-19, 48 h; procedure, shortened: as §1
MDA-MB-231 = assay: Antiproliferative activity against human MDA-MB-231 cells after 48 hrs; type: functional; conditions: MDA-MB-231, 48 h; procedure, shortened: as §1
HT-29 = assay: Antiproliferative activity against human HT29 cells after 48 hrs; type: functional; conditions: HT-29, 48 h; procedure, shortened: as §1
HCT-15 = assay: Antiproliferative activity against human HCT15 cells after 48 hrs; type: functional; conditions: Homo sapiens, HCT-15, 48 h; procedure, shortened: as §1
A549 = assay: Antiproliferative activity against human A549 cells after 48 hrs; type: functional; conditions: A549, 48 h; procedure, shortened: as §1
MDA-MB-435 = assay: Antiproliferative activity against human MDA-MB-435 cells after 48 hrs; type: functional; conditions: Homo sapiens, MDA-MB-435, 48 h; procedure, shortened: as §1
SK-OV-3 = assay: Antiproliferative activity against human SKOV3 cells after 48 hrs; type: functional; conditions: SK-OV-3, 48 h; procedure, shortened: as §1
U-251 = assay: Antiproliferative activity against human U251 cells after 48 hrs; type: functional; conditions: U-251, 48 h; procedure, shortened: as §2
M14 = assay: Antiproliferative activity against human M14 cells after 48 hrs; type: functional; conditions: M14, 48 h; procedure, shortened: as §1
COLO 205 = assay: Antiproliferative activity against human COLO205 cells after 48 hrs; type: functional; conditions: COLO 205, 48 h; procedure, shortened: as §1
MOLT-4 = assay: Antiproliferative activity against human MOLT4 cells after 48 hrs; type: functional; conditions: MOLT-4, 48 h; procedure, shortened: as §1
[2] = read-out: Log LC50 (the source's name) (converted)

Compound: CCCCCCCCCCCCCCN[C@@H](CO)Cc1ccccc1
- GI50 (MCF7): 1.74 µM
- LC50 (MCF7): 6.03 µM
- TGI (MCF7; read-out: Log TGI (converted)): 3.24 µM
- GI50 (NCI-H226): 1.91 µM
- TGI (NCI-H226; read-out: Log TGI (converted)): 3.8 µM
- GI50 [1]: 1.86 µM
- LC50 [1]: 6.31 µM
- TGI ([1]; read-out: Log TGI (converted)): 3.47 µM
- GI50 (RPMI-8226): 1.55 µM
- CC50 (RPMI-8226; [2]): 7.41 µM
- TGI (RPMI-8226; read-out: Log TGI (converted)): 3.39 µM
- GI50 (OVCAR-4): 1.91 µM
- LC50 (OVCAR-4): 6.31 µM
- TGI (OVCAR-4; read-out: Log TGI (converted)): 3.47 µM
- GI50 (UO-31): 4.37 µM
- LC50 (UO-31): > 100 µM
- TGI (UO-31; read-out: Log TGI (converted)): 21.4 µM
- GI50 (UACC-257): 2.09 µM
- CC50 (UACC-257; [2]): 17.8 µM
- TGI (UACC-257; read-out: Log TGI (converted)): 4.79 µM
- GI50 (T47D): 1.66 µM
- CC50 (T47D; [2]): 6.92 µM
- TGI (T47D; read-out: Log TGI (converted)): 3.31 µM
- GI50 (SK-MEL-28): 1.91 µM
- LC50 (SK-MEL-28): 6.31 µM
- TGI (SK-MEL-28; read-out: Log TGI (converted)): 3.47 µM
- GI50 (SF-539): 1.7 µM
- LC50 (SF-539): 6.76 µM
- TGI (SF-539; read-out: Log TGI (converted)): 3.39 µM
- GI50 (PC-3): 1.62 µM
- LC50 (PC-3): 5.62 µM
- TGI (PC-3; read-out: Log TGI (converted)): 2.82 µM
- GI50 (SF-268): 1.78 µM
- LC50 (SF-268): 7.08 µM
- TGI (SF-268; read-out: Log TGI (converted)): 3.55 µM
- GI50 (DU-145): 1.45 µM
- CC50 (DU-145; [2]): 6.03 µM
- TGI (DU-145; read-out: Log TGI (converted)): 3.09 µM
- GI50 (CAKI-1): 1.66 µM
- CC50 (CAKI-1; [2]): 5.62 µM
- TGI (CAKI-1; read-out: Log TGI (converted)): 3.09 µM
- GI50 (OVCAR-3): 1.66 µM
- LC50 (OVCAR-3): 5.5 µM
- TGI (OVCAR-3; read-out: Log TGI (converted)): 3.02 µM
- LC50 (BT-549): 4.57 µM
- TGI (BT-549; read-out: Log TGI (converted)): 1.78 µM
- GI50 (RXF 393): 1.7 µM
- CC50 (RXF 393; [2]): 6.92 µM
- TGI (RXF 393; read-out: Log TGI (converted)): 3.47 µM
- GI50 (NCI-H23): 2.09 µM
- CC50 (NCI-H23; [2]): 9.77 µM
- TGI (NCI-H23; read-out: Log TGI (converted)): 4.47 µM
- GI50 (Hs-578T): 2.4 µM
- LC50 (Hs-578T): 11 µM
- TGI (Hs-578T; read-out: Log TGI (converted)): 5.01 µM
- GI50 (NCI-H322M): 2 µM
- CC50 (NCI-H322M; [2]): 7.41 µM
- TGI (NCI-H322M; read-out: Log TGI (converted)): 3.89 µM
- GI50 (OVCAR-5): 2.4 µM
- CC50 (OVCAR-5; [2]): 15.8 µM
- TGI (OVCAR-5; read-out: Log TGI (converted)): 5.5 µM
- GI50 (SNB-19): 1.7 µM
- CC50 (SNB-19; [2]): 5.89 µM
- TGI (SNB-19; read-out: Log TGI (converted)): 3.16 µM
- GI50 (MDA-MB-231): 2 µM
- LC50 (50% lethal concentration) (MDA-MB-231): 6.61 µM
- TGI (MDA-MB-231; read-out: Log TGI (converted)): 3.63 µM
- GI50 (HT-29): 2.04 µM
- LC50 (HT-29): 7.76 µM
- TGI (HT-29; read-out: Log TGI (converted)): 3.98 µM
- GI50 (HCT-15): 1.7 µM
- LC50 (HCT-15): 5.89 µM
- TGI (HCT-15; read-out: Log TGI (converted)): 3.16 µM
- GI50 (A549): 2.04 µM
- CC50 (A549; [2]): 26.3 µM
- TGI (A549; read-out: Log TGI (converted)): 4.68 µM
- GI50 (MDA-MB-435): 1.74 µM
- LC50 (MDA-MB-435): 5.62 µM
- TGI (MDA-MB-435; read-out: Log TGI (converted)): 3.16 µM
- GI50 (SK-OV-3): 2.19 µM
- CC50 (SK-OV-3; [2]): 9.33 µM
- TGI (SK-OV-3; read-out: Log TGI (converted)): 4.57 µM
- GI50 (U-251): 1.74 µM
- TGI (U-251; read-out: Log TGI (converted)): 3.24 µM
- GI50 (M14): 2.24 µM
- LC50 (M14): 6.76 µM
- TGI (M14; read-out: Log TGI (converted)): 3.89 µM
- GI50 (COLO 205): 1.66 µM
- CC50 (COLO 205; [2]): 6.03 µM
- TGI (COLO 205; read-out: Log TGI (converted)): 3.16 µM
- GI50 (MOLT-4): 2.04 µM
- LC50 (MOLT-4): 9.33 µM
- TGI (MOLT-4; read-out: Log TGI (converted)): 4.37 µM

Reference: ChEMBL document CHEMBL1143122, “Novel analogs of D-e-MAPP and B13. Part 1: synthesis and evaluation as potential anticancer agents” (Bioorg Med Chem, 2008)
